The record followed here is ChEMBL document CHEMBL4052722, “Virtual screening, synthesis and biological evaluation of DNA intercalating antiviral agents” (Bioorg Med Chem Lett, 2017).

Series [1] is described as follows: Cytotoxicity against African green monkey CV1 cells assessed as cell viability at 0.1 to 100 uM preincubated for 4 hrs measured after 24 hrs by MTT assay relative to control. It is filed as cell-based, CV-1. To be noted: chlorocebus aethiops, read-out: Activity. The procedure, abridged: (§1)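 CV-1 cells were exposed to test samples at 0.1, 10 and 100 μM. Viability was read by MTT assay.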
(In general: Tetrazolium dyes change colour on reduction, which living cells bring about.)

The nature of series [2]: Cytotoxicity against African green monkey CV1 cells assessed as reduction in cell viability preincubated for 4 hrs measured after 24 hrs by MTT assay relative to control. It is filed as cell-based, CV-1. To be noted: chlorocebus aethiops. The procedure, abridged: as §1
The species named for a further series is Bos taurus. Put plainly: Displacement of ethidium bromide from calf thymus DNA by fluorescence binding assay.
In series [3] the test system is Vesicular stomatitis virus. Briefly: Antiviral activity against Vesicular stomatitis virus at 0.2 to 620 uM after 24 hrs post infection relative to control. It is filed as functional.

What is called CC50 is the concentration at which the toxic effect on the cells reaches its halfway point. As to `CC(O)N(C)CCn1c2ccccc2c2nc3ccccc3nc21` (stereo not given), the viability at 24 h, up to 100 µM in series [1] is 78%. Further, the CC50 at 24 h in series [2] came out at 100 µM.
For `O=C(CCCn1c2ccccc2c2nc3ccccc3nc21)NCCCN1CCOCC1`, the viability at 24 h, up to 100 µM in series [1] was determined as 85%. In series [2], the CC50 at 24 h was greater than 100 µM. Further, the log Ka in the series filed under Bos taurus worked out at 5.11.
The corresponding values for `O=C(CCCn1c2ccccc2c2nc3ccccc3nc21)NCCN1CCCCC1` are 93%, 100 µM and 4.98.
For `Cc1ccc2c(c1)c1nc3ccccc3nc1n2CCN1CCN(C)CC1`, the viability at 24 h, up to 100 µM in series [1] was determined as 87%. Also, in series [2], the CC50 at 24 h was 100 µM.
`COC(=O)CN(C)CCCN1C(=O)c2cccc3cccc(c23)C1=O`: the viability at 24 h, up to 100 µM in series [1] was 90%. Further, the cytotoxic concentration (CC50) at 24 h in series [2] was greater than 100 µM.
With `CC1CCN(CC(=O)NN2C(=O)c3cccc4cccc(c34)C2=O)CC1`, the viability at 24 h, up to 100 µM in series [1] was determined as 104%. Moreover, in series [2], the CC50 at 24 h was greater than 100 µM. The compound also registered a log Ka in the series listed under Bos taurus of 5.73.
Regarding `CN(C)CCCNC(=O)CCCn1c2ccccc2c2nc3ccccc3nc21`, the viability at 24 h, up to 100 µM in series [1] came to 96%. The 50% cytotoxic concentration (CC50) at 24 h in series [2] was greater than 100 µM. The log Ka in the series listed under Bos taurus worked out at 5.09.
For `O=C(CCCn1c2ccccc2c2nc3ccccc3nc21)NCCN1CCOCC1` the same measures were 95%, greater than 100 µM and 4.91.
For the compound `CCN(CCO)CCN1C(=O)c2cccc3cccc(c23)C1=O`, the viability at 24 h, up to 100 µM in series [1] amounted to 79%. In series [2], the CC50 at 24 h was determined as 100 µM.
`O=C(CN1CCCCC1)N/N=C1/C(=O)Nc2ccc3ccccc3c21` gave a log Ka in the series filed under Bos taurus of 6.21. In series [3], the Activity was found to be 10%.
`c1ccc2nc3c(nc2c1)c1ccccc1n3CCN1CCCCCC1` gave a log Ka in the series filed under Bos taurus of 6.16. In addition, the Activity in series [3] is given as 90%.
In the case of `CCCCN(CCO)CCN1C(=O)c2cccc3cccc(c23)C1=O`, the viability at 24 h, up to 100 µM in series [1] was 70%. Moreover, in series [2], the CC50 at 24 h is greater than 100 µM.
`O=C(CCCn1c2ccccc2c2nc3ccccc3nc21)OCCN1CCCCC1` displayed a log Ka in the series listed under Bos taurus of 5.57. In addition, the Activity in series [3] is on record as 25%.
The corresponding values for `CCN(CC)CCCCCn1c2ccccc2c2nc3ccccc3nc21` are 5.61 and 12%.
For `CN(C)CCOCCn1c2ccccc2c2nc3ccccc3nc21` the same measures were 5.59 and 32%.
The corresponding values for `c1ccc2c(c1)ccc1c2c2nc3ccccc3nc2n1CCN1CCOCC1` are 6.94 and 10%.
As to `CN(C)CCNC(=O)CCCn1c2ccccc2c2nc3ccccc3nc21`, in series [1], the viability at 24 h, up to 100 µM is 93%. In addition, the half-maximal cytotoxic concentration (CC50) at 24 h in series [2] was 100 µM. The same compound yielded a log Ka in the series filed under Bos taurus of 5.01.
In the series filed under Bos taurus, `CN(C)CCCNC(=O)CCCCCN1C(=O)c2cccc3cccc(c23)C1=O` had a log Ka of 6.1. This compound also displayed an Activity in series [3] of 100%.
Consider `CCN(CC)CCOCCn1c2ccccc2c2nc3ccccc3nc21`, for which, in the series filed under Bos taurus, the log Ka worked out at 5.26. In addition, the Activity in series [3] is recorded as 56%.
For `CCN(CC)CCCCCCn1c2ccccc2c2nc3ccccc3nc21` the same measures were 5.65 and 75%.
For `CC1CCN(CCn2c3ccccc3c3nc4ccccc4nc32)CC1` the same measures were 5.98 and 90%.
The corresponding values for `CCN(CC)CCCNC(=O)CCN1C(=O)c2cccc3cccc(c23)C1=O` are 5.79 and 10%.
The compound `CCN(CC)CCNC(=O)CCN1C(=O)c2cccc3cccc(c23)C1=O` yielded a log Ka in the series filed under Bos taurus of 5.85. For the same compound, the Activity in series [3] was determined as 20%.
`CCN(CC)CC(=O)N/N=C1/C(=O)Nc2ccc3ccccc3c21` yielded a log Ka in the series listed under Bos taurus of 6.3. In series [3], this compound had an Activity of 30%.
For `c1ccc2nc3c(nc2c1)c1ccccc1n3CCNCCN1CCOCC1` the same measures were 6.17 and 40%.
`CCN(CC)CCCOC(=O)CCCn1c2ccccc2c2nc3ccccc3nc21` showed a log Ka in the series listed under Bos taurus of 5.29. This compound had an Activity in series [3] of 0%.
Consider `CC1CCCCN1CCn1c2ccccc2c2nc3ccccc3nc21` (stereo not given), for which the log Ka in the series filed under Bos taurus was determined as 5.19. Also, in series [3], the Activity is on record as 90%.
For `c1ccc2nc3c(nc2c1)c1ccccc1n3CCCCCCN1CCOCC1` the same measures were 5.73 and 6%.
With `CN1CCN(CCN2C(=O)c3cccc4cccc(c34)C2=O)CC1`, the viability at 24 h, up to 100 µM in series [1] turned out to be 65%. Moreover, in series [2], the CC50 at 24 h was determined as 100 µM.
For the compound `O=C(CN1CCCCCC1)N/N=C1\C(=O)Nc2ccccc21`, the log Ka in the series listed under Bos taurus amounted to 5.49. The same compound yielded an Activity in series [3] of 80%.
For `c1ccc2nc3c(nc2c1)c1ccccc1n3CCCCCN1CCCCC1` the same measures were 5.68 and 89%.
The corresponding values for `O=C(Cn1c2ccccc2c2nc3ccccc3nc21)OCCCN1CCOCC1` are 5.14 and 15%.
For the compound `COC(=O)CN1CCN(CCN2C(=O)c3cccc4cccc(c34)C2=O)CC1`, the viability at 24 h, up to 100 µM in series [1] is 78%. Besides, the CC50 at 24 h in series [2] was greater than 100 µM.
In the series filed under Bos taurus, `c1ccc2nc3c(nc2c1)c1ccccc1n3CCCCCN1CCOCC1` returned a log Ka of 5.73. The compound also showed an Activity in series [3] of 77%.
The corresponding values for `OCCNCCCn1c2ccccc2c2nc3ccccc3nc21` are 6.4 and 37%.
For the compound `CCN(CC)CCCNC(=O)CCCCCN1C(=O)c2cccc3cccc(c23)C1=O`, the log Ka in the series listed under Bos taurus amounted to 6.81. The Activity in series [3] amounted to 50%.
The corresponding values for `CC1CCN(CC(=O)N/N=C2\C(=O)Nc3ccccc32)CC1` are 5.4 and 60%.
The corresponding values for `c1ccc2nc3c(nc2c1)c1ccccc1n3CCCN1CCOCC1` are 6.09 and 25%.
The corresponding values for `CN(C)CCCn1c2ccccc2c2nc3ccccc3nc21` are 6.01 and 23%.
For the compound `CCN(CC)CCn1c2ccc(OC)cc2c2nc3ccccc3nc21`, the viability at 24 h, up to 100 µM in series [1] was 60%. For the same compound, the CC50 at 24 h in series [2] is 100 µM.
For the compound `CCCN(CCC)CCn1c2ccc3ccccc3c2c2nc3ccccc3nc21`, the log Ka in the series filed under Bos taurus was 6.91. The Activity in series [3] was determined as 16%.
The corresponding values for `CC1CCCCN1CCn1c2ccc3ccccc3c2c2nc3ccccc3nc21` (stereo not given) are 6.83 and 20%.
For `CCCN(CCC)CCCCn1c2ccccc2c2nc3ccccc3nc21` the same measures were 5.49 and 13%.
The corresponding values for `O=C(Cn1c2ccccc2c2nc3ccccc3nc21)NCCCNCCO` are 5.06 and 72%.
In turn, `CCN(CC)CCCOC(=O)Cn1c2ccccc2c2nc3ccccc3nc21` yielded a log Ka in the series listed under Bos taurus of 5.17. Moreover, the Activity in series [3] was 0%.
The corresponding values for `CCN(CC)CC(=O)N/N=C1\C(=O)Nc2ccccc21` are 5.96 and 80%.
The corresponding values for `CC1CCN(CC(=O)N/N=C2/C(=O)Nc3ccc4ccccc4c32)CC1` are 7.11 and 40%.
The corresponding values for `O=C(Cn1c2ccccc2c2nc3ccccc3nc21)NCCNCCO` are 5.37 and 70%.
`CCN(CC)CCN1C(=O)/C(=N\NC(=O)CN2CCC(C)CC2)c2ccccc21` registered a log Ka in the series filed under Bos taurus of 6.47. This compound displayed an Activity in series [3] of 100%.
`O=C(CN1CCCCCC1)N/N=C1/C(=O)Nc2ccc3ccccc3c21` returned a log Ka in the series filed under Bos taurus of 6.52. This compound came in with an Activity in series [3] of 20%.
The corresponding values for `O=C(CN1CCCCC1)N/N=C1\C(=O)Nc2ccccc21` are 5.64 and 100%.
The corresponding values for `O=C(CCCN1C(=O)c2cccc3cccc(c23)C1=O)NCCCN1CCOCC1` are 5.07 and 30%.
The corresponding values for `O=C(CCN1C(=O)c2cccc3cccc(c23)C1=O)NCCCN1CCOCC1` are 5.72 and 30%.
As to `CCN(CC)CCN1C(=O)/C(=N\NC(=O)CCN2CCN(C)CC2)c2ccccc21`, the log Ka in the series filed under Bos taurus came to 6.15. The compound further came in with an Activity in series [3] of 100%.
For `O=C(CN1CCOCC1)N/N=C1/C(=O)Nc2ccc3ccccc3c21` the same measures were 6.76 and 15%.
For the compound `CN(CCO)CCN1C(=O)c2cccc3cccc(c23)C1=O`, the viability at 24 h, up to 100 µM in series [1] stood at 88%. Moreover, in series [2], the CC50 at 24 h is greater than 100 µM.
With `CCN(CC)CCOC(=O)Cn1c2ccccc2c2nc3ccccc3nc21`, the log Ka in the series listed under Bos taurus worked out at 5.42. Besides, the Activity in series [3] turned out to be 45%.
Take `OCCNCCn1c2ccccc2c2nc3ccccc3nc21`: the log Ka in the series filed under Bos taurus worked out at 6.31. Also, in series [3], the Activity is 80%.
For `c1ccc2nc3c(nc2c1)c1ccccc1n3CCOCCN1CCOCC1` the same measures were 5.32 and 50%.
For `CC1CCN(CCC(=O)N/N=C2\C(=O)Nc3ccccc32)CC1` the same measures were 5.91 and 80%.
The corresponding values for `CCN(CC)CCN1C(=O)/C(=N\NC(=O)CCN2CCCCC2)c2ccccc21` are 5.39 and 100%.
`CN(C)CCn1c2ccc3ccccc3c2c2nc3ccccc3nc21`: in the series listed under Bos taurus, the log Ka stood at 6.94. The compound also yielded an Activity in series [3] of 21%.
The corresponding values for `CCCCN(CC)CCn1c2ccccc2c2nc3ccccc3nc21` are 6.01 and 50%.
For `O=C(CN1CCCC1)N/N=C1/C(=O)Nc2ccc3ccccc3c21` the same measures were 6.44 and 10%.
In turn, `c1ccc2nc3c(nc2c1)c1ccccc1n3CCOCCN1CCCCC1` returned a log Ka in the series listed under Bos taurus of 5.19. The compound also had an Activity in series [3] of 51%.
The corresponding values for `CCN(CC)CCCNC(=O)CCCN1C(=O)c2cccc3cccc(c23)C1=O` are 6.21 and 15%.
For `O=C(Cn1c2ccccc2c2nc3ccccc3nc21)NCCN1CCCCC1` the same measures were 5.15 and 80%.
